Experimental data reported in ChEMBL document CHEMBL1148984, “Bioactive compounds from the seeds of Punica granatum (pomegranate)” (2004).

What was measured:
[1] = tested on: Plasma; test: Antioxidant activity against LDL-susceptible to oxidation in New Zealand White rabbit plasma assessed as increase in conjugated diene formation at 50 ug/mL after 30 mins; format: functional, Oryctolagus cuniculus
Method in brief: (§1)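 LDL in phosphate-buffered KCl dialysis buffer (pH 7.4), dialysed 4 h at 4 °C in the dark and diluted to 0.25 mg LDL/mL (protein by Lowry, BSA standard). Compound (final 1.25, 2.5 or 5.0 × 10-5 g/mL) or saline vehicle preincubated ~30 min at 20 °C. Oxidation started with CuSO4 (final 5.0 µmol/L), 37 °C for 4 h. A234 monitored; conjugated diene increase = (A4h − A0h)/A0h × 100%.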

[2] = tested on: Plasma; test: Antioxidant activity against LDL-susceptible to oxidation in New Zealand White rabbit plasma assessed as increase in conjugated diene formation at 25 ug/mL after 30 mins; format: functional, Oryctolagus cuniculus; method in brief: as §1
[3] = tested on: Plasma; test: Antioxidant activity against LDL-susceptible to oxidation in New Zealand White rabbit plasma assessed as increase in conjugated diene formation at 12.5 ug/mL after 30 mins; format: functional, Oryctolagus cuniculus; method in brief: as §1
[4] = tested on: Brain; test: Antioxidant activity against lipid peroxidation in Wistar rat brain assessed as inhibition of malondialdehyde release at 50 ug/mL by thiobarbituric acid method relative to control; format: functional, tissue-based; design: scale not given: the % may be the effect or the level left
Method in brief: (§2)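 Male Wistar rat brain homogenised fresh (10% w/v) in 50 mM phosphate buffer, pH 7.4; protein by Lowry. Aliquots incubated 30 min at 37 °C with compound (final 1.25, 2.5 or 5.0 × 10-5 g/mL) or saline vehicle. Stopped with SDS, then TBA in HCl/acetic acid, boiled 15 min. Chromogen extracted into n-butanol–pyridine (15:1); A532 read against MDA standards.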

[5] = tested on: Brain; test: Antioxidant activity against lipid peroxidation in Wistar rat brain assessed as inhibition of malondialdehyde release at 25 ug/mL by thiobarbituric acid method relative to control; format: functional, tissue-based; design: scale not given: the % may be the effect or the level left; method in brief: as §2
[6] = tested on: Brain; test: Antioxidant activity against lipid peroxidation in Wistar rat brain assessed as inhibition of malondialdehyde release at 12.5 ug/mL by thiobarbituric acid method relative to control; format: functional, tissue-based; design: scale not given: the % may be the effect or the level left; method in brief: as §2

Row | SMILES | Conjugated diene increase [1] | Activity [2] | Activity [3] | Activity [4] | Activity [5] | Activity [6]
1 | COc1cc(/C=C/CO[C@@H]2O[C@H](CO[C@@H]3OC[C@](O)(CO)[C@H]3O)[C@@H](O)[C@H](O)[C@H]2O)ccc1O | 7.3% | 10.5% | 15.4% | 35.6% | 32.4% | 28.9%
2 | O=C1O[C@H]([C@@H](O)CO)C(O)=C1O [ASCORBIC ACID] | – | – | 3.7% | – | – | 50.1%
3 | COc1cc(/C=C/CO[C@@H]2O[C@H](CO[C@@H]3OC[C@](O)(CO)[C@H]3O)[C@@H](O)[C@H](O)[C@H]2O)cc(OC)c1O | 12.2% | 14.4% | 17.6% | 32.1% | 29.8% | 26.5%
4 | COc1cc2c(=O)oc3c(OC)c(O)cc4c(=O)oc(c1OC)c2c34 | 21% | 27.2% | 29.8% | 31.1% | 24.6% | 18.3%
5 | COc1c(O)cc2c(=O)oc3c(OC)c(O)cc4c(=O)oc1c2c34 | 20.4% | 28.9% | 27% | 28.1% | 20.1% | 21.8%
